Rows were chosen to be rich in hits. Some 4.6% of all compounds tested hit in one or more screens of this group.
TAAR1 agonist = human TAAR1 agonists, primary screen, Fluo-8 calcium fluorescence, CHO RD-HGA16 cells | hit rate 0.99% among 360,000 | vehicle wells 0%, saturating PEA agonist 100% | activation, % at 3 µM | Trace amine-associated receptor 1 (Homo sapiens), Q96RJ0;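 active = activation above the mean activation of all test compounds in the run plus 3 SD, cut at about 38% in these data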
Target sequence (Q96RJ0 whole entry, looked up): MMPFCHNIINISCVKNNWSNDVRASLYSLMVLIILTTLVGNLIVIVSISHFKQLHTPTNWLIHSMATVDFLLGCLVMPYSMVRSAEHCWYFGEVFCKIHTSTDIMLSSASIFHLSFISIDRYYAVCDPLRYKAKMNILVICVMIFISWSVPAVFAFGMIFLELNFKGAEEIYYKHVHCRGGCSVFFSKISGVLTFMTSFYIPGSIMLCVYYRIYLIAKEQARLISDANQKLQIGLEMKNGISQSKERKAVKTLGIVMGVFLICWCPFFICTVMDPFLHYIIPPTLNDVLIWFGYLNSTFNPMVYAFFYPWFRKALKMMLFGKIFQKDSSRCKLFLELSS
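System: CHO RD-HGA16 cells carrying human TAAR1 plus Gα16; Incubation: 17-24 h seeding, 75 min 37 °C dye, 30 min RT; Measured by: Fluo-8 fluorescence, 5 s baseline then 140 s kinetic read; Control set: DMSO and PEA EC100; Replication: single well for each compound.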
OX1R antag-1 = antagonists of human orexin 1 receptor (OX1R). OX1R-expressing cells, FRET antagonist read-out. inhibition, % at 6.6 µM. Orexin/Hypocretin receptor type 1 (Homo sapiens), O43613. hit rate 1.8% among 330,000; in the data active = inhibition mostly above about 38%, no sharp cut-off; inactive = mostly below about 40%
OX1R antag-2 = OX1R (HCRTR1) antagonists, primary screen, fluorescence, CHO/OX1R cells, Fluo-8 calcium, orexin A. hit rate 0.43% among 330,000. inhibition, % at 5 µM. Orexin/Hypocretin receptor type 1 (Homo sapiens), O43613. Fluo-8 calcium fluorescence. AID 434989, 2010;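 active = inhibition above its plate's threshold, mean inhibition of all tested compounds on the plate plus 3 SD, cut at about 37% in these data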
GPR7 antagonist = GPR7 receptor antagonists, primary screen, cell-based, fluorescence, single concentration; GPR7-expressing cells, fluorescence antagonist assay; inhibition, % at 4.4 µM; hit rate 1.1% among 290,000; AID 1861, 2009; in the data active = inhibition above about 16%, passing the limit was not always enough;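 note: cells stimulated with the agonist NPW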
CHO parental Ca = ATP-evoked calcium signal inhibitors, parental CHO, primary screen, counter-screen for OX1R antagonist project, cell-based, fluorescence, Fluo-8 calcium dye | parental CHO-K1, ATP-induced calcium, Fluo-8 fluorescence | inhibition, % at 5.6 µM | hit rate 0.63% among 330,000 | AID 463079, 2010;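 active = inhibition above that plate's mean sample inhibition plus 3 SD, cut at about 26% in these data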
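Measured by: calcium-sensitive Fluo-8 fluorescence / Test system: CHO parental line / Controls: ATP-challenged DMSO wells low, unchallenged DMSO wells high / Measure: % inhibition / Compound: single nominal dose of 5.6 µM per compound / Replicates: single well per compound, no replicates / Reagent: ATP as calcium-mobilizing challenge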
TAAR1 antagonist = human TAAR1 antagonists, primary screen, Fluo-8 calcium fluorescence, CHO RD-HGA16 cells; Trace amine-associated receptor 1 (Homo sapiens), Q96RJ0; antagonist; inhibition, % at 3 µM; hit rate 1.5% among 360,000; AID 624466, 2012;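 active = inhibition above a per-plate cutoff, the mean inhibition of test compounds on that plate plus 3 SD, cut at about 49% in these data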
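Material: RD-HGA16 CHO cells with stable hTAAR1 and Gα16; Dosing: single nominal final test compound concentration of 3 µM; Schedule: seeding 17-24 h prior, 75-min 37 °C, 30-min RT dye loading; Detection: kinetic Fluo-8 calcium fluorescence measurement; Measure: % inhibition from peak post-agonist over basal fluorescence ratio; Benchmarks: vehicle and agonist controls.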
Large screens that a line does not name were inactive.

Cc1ccc(C)c(CC(=O)N2CCCCC2c2cc(C(=O)Nc3ccc(F)c(Cl)c3)no2)c1 (stereo not given)	none (no result: OX1R antag-1, OX1R antag-2, GPR7 antagonist, CHO parental Ca)
COc1ccccc1C(=O)Nc1cccc2c1CCCC2	OX1R antag-1 27
CC1(Oc2ccc(CC#N)cc2)CCN(Cc2ccc(-n3ccnc3)cc2)C1 (stereo not given)	none (no result: OX1R antag-1, OX1R antag-2, GPR7 antagonist, CHO parental Ca)
O=C(CS(=O)c1ccccc1[N+](=O)[O-])Oc1ccc(Br)cc1 (stereo not given)	none
CCOc1ccc(-c2ccc(/C=C3/C(=N)N4C=CSC4=NC3=O)o2)c([N+](=O)[O-])c1	none
O=C(c1cc(-c2ccncc2)nc2ccccc12)N1CCOCC1	none (no result: OX1R antag-1, OX1R antag-2, GPR7 antagonist, CHO parental Ca)
NC(N)=N/N=C/c1ccc(Cl)c(Cl)c1	TAAR1 agonist 39
O=C1C2C3C=CC(C4CC34)C2C(=O)N1/N=C/c1ccc(-c2ccc(F)cc2[N+](=O)[O-])o1 (stereo not given)	none
Cc1cc(C)n(C(C)CNS(=O)(=O)c2ccc(Cl)cc2)n1 (stereo not given)	none
COc1ccc(CCNCC(O)c2ccccc2)cc1 (stereo not given)	none
CC1CS(=O)(=O)CCN1N=Cc1ccc([N+](=O)[O-])o1 (stereo not given)	OX1R antag-1 53 (no result: GPR7 antagonist)
COc1ccc(NC2CCCN(C(=O)c3cc(C)nc4cc(F)ccc34)C2)cc1 (stereo not given)	none
Cc1n[nH]c(=O)nc1NCCc1ccccc1	TAAR1 agonist 40.4
O=C(CCCCCN1C(=O)c2cccc3cccc(c23)C1=O)NCCCO	OX1R antag-1 52
CCOc1ccc(/C=C/C(=O)c2ccccc2)cc1	none
COc1ccc(-c2cnc3c(NC(C)=O)cc(-c4ccccc4OC)cn23)cc1OC	TAAR1 antagonist 52 (no result: OX1R antag-1, OX1R antag-2, GPR7 antagonist, CHO parental Ca)
O=c1c2c([N+](=O)[O-])cc([N+](=O)[O-])cc2nc2ccccn12	OX1R antag-1 73.2
Cc1csc(Sc2ccc([N+](=O)[O-])cc2C(=O)OCC(=O)NC2CCCC(C)C2C)n1 (stereo not given)	none
CCN(c1cccc(C(F)(F)F)c1)S(=O)(=O)c1ccc2c(c1)CCN2C(=O)C1CC1	CHO parental Ca 65.0, TAAR1 antagonist 60.9
O=C(Nc1cc2c(cc1[N+](=O)[O-])OCCO2)c1cccnc1	OX1R antag-1 50 (no result: GPR7 antagonist)
CCCCC(CC)CNC(=O)C1CC=CCC1C(=O)O (stereo not given)	TAAR1 agonist 37.5
CC(=O)NCCNC(=O)C1CCCCN1S(=O)(=O)c1ccccc1 (stereo not given)	none
O=[N+]([O-])C(/C=C(\Cl)[N+](=O)[O-])=C(N1CCCCC1)N1CCCCC1	OX1R antag-1 63.7
CC(=O)N1c2ccc(S(=O)(=O)N3CCCC(C(=O)N4CCCCC4)C3)cc2CC1C (stereo not given)	none
CN(C)c1ncnc2c1ncn2[C@H]1CN(Cc2ccco2)C[C@@H](CO)O1	none (no result: OX1R antag-1, OX1R antag-2, GPR7 antagonist, CHO parental Ca)
Cc1csc(=O)n1CC(=O)OCC(=O)Nc1ccc(F)c(F)c1F	none (no result: OX1R antag-1, OX1R antag-2, GPR7 antagonist, CHO parental Ca)
C#CCNC(=O)C1=C[C@@H](c2ccc(C#C)cc2)C[C@@H](OCc2ccc(CO)cc2)O1	none (no result: GPR7 antagonist)
O=C(NCc1nc2ccccc2[nH]1)C1=C[C@H](c2csc3ccccc23)C[C@H](OCc2ccc(CO)cc2)O1	TAAR1 antagonist 49 (no result: GPR7 antagonist)
O=C(NCc1ccccn1)C(=O)NCC1OCCN1S(=O)(=O)c1ccc(Cl)cc1 (stereo not given)	none
O=C(Nc1ccc([N+](=O)[O-])c(NC(=O)c2cccnc2)c1)c1cccnc1	none (no result: GPR7 antagonist)
Fc1ccc(-[n+]2nc(Nc3ccccc3)sc2-c2c3ccccc3cc3ccccc23)cc1	TAAR1 agonist 46
C=CCN(CC=C)S(=O)(=O)c1ccc(NC(=O)COc2ccccc2OC)cc1	CHO parental Ca 38
O=CNNC(=O)c1cccc([N+](=O)[O-])c1	none
Cc1ccc(-c2nc3ncccc3o2)cc1NC(=O)c1cc2ccccc2o1	none
NC(=O)C1CCN(C2=C(NS(=O)(=O)c3ccc(Br)cc3)C(=O)c3ccccc3C2=O)CC1	OX1R antag-1 76.3
